We go through two compounds from PMC11609979 (Chemical Science, 2024).

Data set [1] concerns A549 cells. The experiment in a line: Seahorse MitoStress Test. Particulars: for Lowest concentration for inhibition of OCR, Dark: 1 h incubation, no irradiation. The class given is cell-based. Summed up: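 OCR/ECAR were measured by extracellular flux with sequential oligomycin, FCCP, then rotenone/antimycin A. Basal, maximal and non-mitochondrial respiration were derived. OCR IC50 was taken from maximal respiration. The phenotype map plots basal versus stressed states.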

The subject of data set [2] is A549 cells. Nature of the data set: Cell cytotoxicity. Format: cell-based. Particulars: Homo sapiens, A549, 72 h, read-out: IC50 (±St. Dev.) Light. Summed up: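 A549 cells were exposed to test compound and viability was read 72 h after treatment. Dark samples were protected from light. IC50 was taken from dose–response curves, n = 3.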
The test system of data set [3] is A549 cells. The experiment in a line: Seahorse Glycolytic Rate Test. Particulars: irradiation with red light 660 nm. The class given is cell-based. The gist of the method: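 A549 cells were incubated 1 h with test compound, kept dark or irradiated. Irradiation used indigo 450 nm light (485 mW cm^-2) or red 660 nm light (16 mW cm^-2). Concentrations were chosen from light/dark cytotoxicity to keep cells viable. Glycolysis was blocked by 2-deoxyglucose injection, then non-glycolytic acidification was measured. Mitochondrial acidification was also read out.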

For data set [4] the following is noted: cited from earlier work.

One may read the log P as the decadic logarithm of the partition coefficient of the neutral form, usually between octanol and water.

On to `N.N.[Cl][Pt][Cl]` [Cisplatin], for which the “Lowest concentration for inhibition of OCR, Dark” value in data set [1] (A549 cells) was more than 20 µM.

On to `CCCCCCOC(C)c1c(C)c2cc3nc(c4c5[nH]c(cc6nc(cc1[nH]2)C(C)=C6CC)c(C)c5C(=O)C4)[C@@H](CCC(=O)O)[C@@H]3C` (stereo partly shown) [HPPH, 2-(1-hexyloxyethyl)-2-devinylpyropheophorbide-a], for which the IC50 in data set [2] is 3700 nM; in data set [1] (Homo sapiens, A549, read-out: OCR IC50 (from maximal respiration dose-response)), 1200 nM. In addition, in data set [1] (A549 cells, 1 h, dark, Fig. 3A and C), the “Cellular respiration in the absence of light” value is “unaffected”. Besides, the “Lowest concentration for inhibition of OCR, Dark” value in data set [1] (A549 cells) was found to be 3 µM. In data set [1] (A549 cells, indigo light for 3, red light (660 nm) for HPPH, Fig. 3B and D), the “Cellular respiration following irradiation” value is reported as “marked concentration-dependent decrease”. Also, the “Fold lower than the IC50 for cytotoxicity (quiescent phenotype concentration)” value in data set [1] (A549 cells, red light) was found to be 10 fold. The “Concentration inducing the quiescent phenotype” value in data set [1] (A549 cells, red light, Fig. S10) came to 0.37 µM. Moreover, the “Concentration with PER showing no glycolytic activity” value in data set [3] was 10 µM. For the same compound, the log partition coefficient (log P) in data set [4] is reported as approximately 6.0.
